In ChEMBL document CHEMBL4765307, “Design, synthesis and biological activity of novel 2,3,4,5-tetra-substituted thiophene derivatives as PI3Kα inhibitors with potent antitumor activity” (Eur J Med Chem, 2020):

Assays:
[1] = molecular target: PI3-kinase p110-alpha/p85-alpha (Homo sapiens, UniProt P42336); test: Inhibition of His-tagged human full length PI3Kalpha coexpressed with p85 alpha in baculovirus expression system using PIP2 peptide as substrate incubated for 1 hr in presence ATP by Kinase-Glo assay
Chain of PI3-kinase p110-alpha/p85-alpha (P27986 whole entry): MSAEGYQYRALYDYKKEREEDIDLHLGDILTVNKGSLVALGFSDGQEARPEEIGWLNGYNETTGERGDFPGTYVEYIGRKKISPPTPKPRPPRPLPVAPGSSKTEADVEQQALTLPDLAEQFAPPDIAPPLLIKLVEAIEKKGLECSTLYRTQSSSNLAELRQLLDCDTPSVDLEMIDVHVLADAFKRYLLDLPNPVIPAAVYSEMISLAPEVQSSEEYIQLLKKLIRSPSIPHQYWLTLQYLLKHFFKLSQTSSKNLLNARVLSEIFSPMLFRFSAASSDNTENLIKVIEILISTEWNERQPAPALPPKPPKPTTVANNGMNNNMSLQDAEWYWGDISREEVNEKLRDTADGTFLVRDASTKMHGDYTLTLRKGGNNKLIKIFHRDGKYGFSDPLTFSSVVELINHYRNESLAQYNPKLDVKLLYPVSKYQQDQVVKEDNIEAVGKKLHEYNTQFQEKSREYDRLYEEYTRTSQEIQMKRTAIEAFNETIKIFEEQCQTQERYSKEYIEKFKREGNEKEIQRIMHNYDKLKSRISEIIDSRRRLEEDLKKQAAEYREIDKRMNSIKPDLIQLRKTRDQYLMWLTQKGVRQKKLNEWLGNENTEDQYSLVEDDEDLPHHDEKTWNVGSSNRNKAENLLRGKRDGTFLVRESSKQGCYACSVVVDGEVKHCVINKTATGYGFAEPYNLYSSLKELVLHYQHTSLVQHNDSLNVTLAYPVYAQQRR
Chain of PI3-kinase p110-alpha/p85-alpha (P42336 whole entry): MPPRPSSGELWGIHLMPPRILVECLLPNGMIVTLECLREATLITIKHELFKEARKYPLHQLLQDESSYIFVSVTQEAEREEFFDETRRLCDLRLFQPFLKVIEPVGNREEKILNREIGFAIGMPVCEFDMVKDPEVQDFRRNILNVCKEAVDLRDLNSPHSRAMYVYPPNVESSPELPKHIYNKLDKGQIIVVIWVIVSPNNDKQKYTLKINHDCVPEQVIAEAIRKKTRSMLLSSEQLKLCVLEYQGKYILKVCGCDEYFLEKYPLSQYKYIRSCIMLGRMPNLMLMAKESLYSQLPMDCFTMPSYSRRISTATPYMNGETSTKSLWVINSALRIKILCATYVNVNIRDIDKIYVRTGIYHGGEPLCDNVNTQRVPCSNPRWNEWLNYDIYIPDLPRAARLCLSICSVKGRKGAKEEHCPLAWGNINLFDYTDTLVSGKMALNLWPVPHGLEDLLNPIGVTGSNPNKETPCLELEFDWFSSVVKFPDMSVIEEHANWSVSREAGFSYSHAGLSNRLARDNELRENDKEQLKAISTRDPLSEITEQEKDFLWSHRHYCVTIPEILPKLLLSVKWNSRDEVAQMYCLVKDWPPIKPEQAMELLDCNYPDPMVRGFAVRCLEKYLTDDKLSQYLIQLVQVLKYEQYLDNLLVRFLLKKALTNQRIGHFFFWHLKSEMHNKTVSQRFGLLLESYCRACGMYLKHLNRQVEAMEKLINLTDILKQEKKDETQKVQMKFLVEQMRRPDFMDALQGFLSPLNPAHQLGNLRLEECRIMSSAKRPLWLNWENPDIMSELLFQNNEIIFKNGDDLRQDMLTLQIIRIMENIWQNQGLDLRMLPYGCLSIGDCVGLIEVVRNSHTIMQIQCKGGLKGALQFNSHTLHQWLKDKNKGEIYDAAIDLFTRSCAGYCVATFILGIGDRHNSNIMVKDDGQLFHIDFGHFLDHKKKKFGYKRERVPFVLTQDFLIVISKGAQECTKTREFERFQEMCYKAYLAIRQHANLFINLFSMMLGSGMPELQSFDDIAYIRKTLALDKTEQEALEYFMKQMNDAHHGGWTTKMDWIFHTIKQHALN

U-87 MG = test: Antiproliferative activity against human U87MG cells harboring PTEN deletion assessed as reduction in cell viability after 3 days by CellTiter-Glo luminescence assay; format: functional, cell-based, U-87MG ATCC; details: 72 h
Summary of the method: (§1)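 ATCC lines, 10% FBS: T47D, H1975, H460 in RPMI1640; U87MG in DMEM; A549 in F12K. Seeded 3×10^3 per well the day before, exposed to 3-fold serial dilutions or DMSO for 3 days at 37 °C, 5% CO2; CellTiter-Glo luminescence.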

[2] = molecular target: Phosphatidylinositol 4,5-bisphosphate 3-kinase catalytic subunit gamma isoform (Homo sapiens, UniProt P48736); test: Inhibition of GST-tagged human recombinant PI3Kgamma catalytic domain (468 to 1203 residues) expressed in insect cells using PIP2 peptide as substrate incubated for 1 hr in presence ATP by ADP-Glo Kinase Assay
Chain of Phosphatidylinositol 4,5-bisphosphate 3-kinase catalytic subunit gamma isoform (P48736 whole entry, the tested form may be a part, canonical isoform): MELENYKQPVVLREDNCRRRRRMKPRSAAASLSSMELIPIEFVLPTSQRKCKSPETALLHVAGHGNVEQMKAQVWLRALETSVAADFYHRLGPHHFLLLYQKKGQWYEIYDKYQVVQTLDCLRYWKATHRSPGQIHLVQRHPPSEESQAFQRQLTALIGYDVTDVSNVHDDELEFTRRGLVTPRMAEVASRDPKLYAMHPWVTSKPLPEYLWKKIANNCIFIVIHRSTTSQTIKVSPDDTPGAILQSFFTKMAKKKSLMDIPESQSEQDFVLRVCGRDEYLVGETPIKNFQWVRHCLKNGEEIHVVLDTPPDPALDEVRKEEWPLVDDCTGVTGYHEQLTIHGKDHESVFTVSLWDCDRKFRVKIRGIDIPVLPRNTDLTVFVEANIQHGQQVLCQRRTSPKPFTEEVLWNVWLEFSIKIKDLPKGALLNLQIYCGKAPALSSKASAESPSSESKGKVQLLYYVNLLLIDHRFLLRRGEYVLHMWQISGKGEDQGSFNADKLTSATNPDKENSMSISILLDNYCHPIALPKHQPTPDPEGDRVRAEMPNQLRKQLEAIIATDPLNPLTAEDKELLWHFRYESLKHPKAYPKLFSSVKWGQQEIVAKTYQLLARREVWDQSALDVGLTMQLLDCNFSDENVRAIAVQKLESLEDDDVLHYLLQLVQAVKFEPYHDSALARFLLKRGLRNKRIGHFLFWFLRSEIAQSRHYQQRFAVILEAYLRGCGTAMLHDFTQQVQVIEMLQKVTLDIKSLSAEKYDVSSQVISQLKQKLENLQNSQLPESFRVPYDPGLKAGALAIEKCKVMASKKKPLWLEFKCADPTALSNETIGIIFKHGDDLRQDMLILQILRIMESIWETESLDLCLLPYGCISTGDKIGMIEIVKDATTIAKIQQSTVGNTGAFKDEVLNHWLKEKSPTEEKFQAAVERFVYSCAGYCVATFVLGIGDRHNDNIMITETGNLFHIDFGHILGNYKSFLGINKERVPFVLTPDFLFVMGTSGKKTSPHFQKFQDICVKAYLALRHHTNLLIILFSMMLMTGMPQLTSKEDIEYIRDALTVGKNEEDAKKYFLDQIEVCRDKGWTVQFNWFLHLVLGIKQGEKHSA
Summary of the method: (§2)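 ADP-Glo reagent 1 for 40 min, then reagent 2 with 60 min equilibration before reading. IC50 taken from inhibition curves; average of at least two runs.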

T47D = test: Antiproliferative activity against human T47D cells harboring PIK3CA mutation assessed as reduction in cell viability after 3 days by CellTiter-Glo luminescence assay; format: functional, cell-based; details: 72 h; summary of the method: as §1
PI3K p110 beta/p85 alpha = PI3K p110 beta/p85 alpha (Homo sapiens, UniProt P42338); test: Inhibition of N-terminal His6-tagged human recombinant full length PI3Kbeta co-expressed with human recombinant full length P85alpha in baculovirus infected Sf21 cells using PIP2 peptide as substrate incubated for 1 hr in presence ATP by ADP-Glo Kinase Assay; summary of the method: as §2
Chain of PI3K p110 beta/p85 alpha (P27986 whole entry): as the sequence (P27986 whole entry) above
Chain of PI3K p110 beta/p85 alpha (P42338 whole entry): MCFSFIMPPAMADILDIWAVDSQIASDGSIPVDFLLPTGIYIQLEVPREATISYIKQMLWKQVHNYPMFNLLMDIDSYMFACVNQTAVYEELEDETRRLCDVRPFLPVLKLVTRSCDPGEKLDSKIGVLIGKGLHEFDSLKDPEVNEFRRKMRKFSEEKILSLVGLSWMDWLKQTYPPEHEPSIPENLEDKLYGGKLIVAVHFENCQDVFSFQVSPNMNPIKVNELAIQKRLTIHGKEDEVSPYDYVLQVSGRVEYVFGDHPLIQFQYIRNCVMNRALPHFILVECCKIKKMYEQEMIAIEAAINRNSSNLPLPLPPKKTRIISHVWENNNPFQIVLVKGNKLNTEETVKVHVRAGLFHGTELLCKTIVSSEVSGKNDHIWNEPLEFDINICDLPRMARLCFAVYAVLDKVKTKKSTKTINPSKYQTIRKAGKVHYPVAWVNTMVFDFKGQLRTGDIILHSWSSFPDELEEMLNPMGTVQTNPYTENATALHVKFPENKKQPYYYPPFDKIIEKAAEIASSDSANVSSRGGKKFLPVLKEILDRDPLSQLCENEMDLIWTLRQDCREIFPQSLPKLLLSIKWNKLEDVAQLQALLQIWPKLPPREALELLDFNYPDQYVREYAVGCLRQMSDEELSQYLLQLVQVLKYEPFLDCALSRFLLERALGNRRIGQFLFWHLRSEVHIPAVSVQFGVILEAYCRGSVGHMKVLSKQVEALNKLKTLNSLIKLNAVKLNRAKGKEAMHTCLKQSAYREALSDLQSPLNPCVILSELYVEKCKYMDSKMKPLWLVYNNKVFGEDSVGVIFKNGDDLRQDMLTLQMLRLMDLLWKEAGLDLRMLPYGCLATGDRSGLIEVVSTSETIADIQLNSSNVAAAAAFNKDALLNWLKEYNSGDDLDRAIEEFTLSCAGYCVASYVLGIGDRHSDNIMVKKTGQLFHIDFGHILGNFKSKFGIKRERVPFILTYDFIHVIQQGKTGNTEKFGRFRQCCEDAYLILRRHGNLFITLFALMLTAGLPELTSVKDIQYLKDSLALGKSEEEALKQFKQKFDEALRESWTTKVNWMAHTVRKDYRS

NCI-H1975 = test: Antiproliferative activity against human NCI-H1975 cells harboring PIK3CA mutation assessed as reduction in cell viability after 3 days by CellTiter-Glo luminescence assay; format: functional, cell-based; details: NCI-H1975, 72 h; summary of the method: as §1
NCI-H460 = test: Antiproliferative activity against human NCI-H460 cells harboring PIK3CA mutation assessed as reduction in cell viability after 3 days by CellTiter-Glo luminescence assay; format: functional, cell-based; details: NCI-H460, 72 h; summary of the method: as §1
[3] = molecular target: PI3-kinase p110-delta/p85-alpha (Homo sapiens, UniProt O00329); test: Inhibition of N-terminal His6-tagged human recombinant full length PI3Kdelta co-expressed with human recombinant full length P85alpha in baculovirus infected Sf21 cells using PIP2 peptide as substrate incubated for 2 hrs in presence ATP by ADP-Glo Kinase Assay
Chain of PI3-kinase p110-delta/p85-alpha (P27986 whole entry): as the sequence (P27986 whole entry) above
Chain of PI3-kinase p110-delta/p85-alpha (O00329 whole entry): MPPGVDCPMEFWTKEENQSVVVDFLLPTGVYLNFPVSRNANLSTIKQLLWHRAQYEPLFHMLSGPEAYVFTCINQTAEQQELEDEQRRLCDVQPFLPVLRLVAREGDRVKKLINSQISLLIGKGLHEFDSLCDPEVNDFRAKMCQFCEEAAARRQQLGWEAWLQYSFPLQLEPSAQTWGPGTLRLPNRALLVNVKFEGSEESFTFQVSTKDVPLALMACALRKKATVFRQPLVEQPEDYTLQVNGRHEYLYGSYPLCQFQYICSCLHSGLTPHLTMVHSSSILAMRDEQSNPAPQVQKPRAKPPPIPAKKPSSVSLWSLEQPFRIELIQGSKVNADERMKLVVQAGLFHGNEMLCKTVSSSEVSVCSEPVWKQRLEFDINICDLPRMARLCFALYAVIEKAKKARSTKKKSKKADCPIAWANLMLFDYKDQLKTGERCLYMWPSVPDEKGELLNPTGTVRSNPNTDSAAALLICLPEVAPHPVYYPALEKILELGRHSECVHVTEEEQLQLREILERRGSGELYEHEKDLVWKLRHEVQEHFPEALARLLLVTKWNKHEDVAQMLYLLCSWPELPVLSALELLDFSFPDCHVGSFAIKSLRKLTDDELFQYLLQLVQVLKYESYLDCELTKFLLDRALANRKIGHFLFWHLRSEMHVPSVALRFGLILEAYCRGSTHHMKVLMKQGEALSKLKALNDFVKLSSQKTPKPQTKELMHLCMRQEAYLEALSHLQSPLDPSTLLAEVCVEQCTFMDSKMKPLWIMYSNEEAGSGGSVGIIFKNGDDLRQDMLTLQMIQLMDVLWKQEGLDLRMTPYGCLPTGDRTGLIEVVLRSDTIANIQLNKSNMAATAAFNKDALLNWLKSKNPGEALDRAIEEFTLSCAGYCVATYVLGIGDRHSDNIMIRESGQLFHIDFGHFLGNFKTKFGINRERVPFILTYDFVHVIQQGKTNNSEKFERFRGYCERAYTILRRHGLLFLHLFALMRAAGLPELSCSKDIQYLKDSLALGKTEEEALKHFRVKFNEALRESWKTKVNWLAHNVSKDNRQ
Summary of the method: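 ADP-Glo reagent 1 for 40 min, then reagent 2 with 60 min equilibration. IC50 from inhibition curves; average of at least two runs.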

[4] = molecular target: Serine/threonine-protein kinase mTOR (Homo sapiens, UniProt P42345); test: Inhibition of N-terminal FLAG-tagged human recombinant mTOR (1362 to end residues) using ULight-4E-BP1 (Thr37/46) peptide as substrate incubated for 1 hr in presence of ATP by Lance Ultra assay
Summary of the method: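 ULight-4E-BP1 (Thr37/46) peptide with 13 µM ATP; 1 h at room temperature. Stopped with EDTA quench buffer plus Eu-anti-phospho-4E-BP1, 15 min shake and 60 min equilibration, TR-FRET read. IC50 from inhibition curves; average of at least two runs.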

A549 = test: Antiproliferative activity against human A549 cells assessed as reduction in cell viability after 3 days by CellTiter-Glo luminescence assay; format: functional, cell-based; details: A549, 72 h; summary of the method: as §1
[5] = molecular target: Phosphatidylinositol 4,5-bisphosphate 3-kinase catalytic subunit alpha isoform (Homo sapiens) (UniProt P42336); test: Inhibition of PI3Kalpha in human T47D cells assessed as inhibition of insulin-stimulated Akt phosphorylation at Ser473 residue at 0.3 uM preincubated for 2 hrs followed by incubation with insulin for 2 hrs by western blot analysis relative to control; format: cell-based; details: time 4.0 hrs
Summary of the method: (§3)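 T47D cells given compound at 37 °C for 2 h, then stimulated with 1 µg/mL insulin for 2 h; lysed in RIPA with protease/phosphatase inhibitors and 1 mM PMSF; BCA-normalised SDS-PAGE, PVDF blot probed overnight at 4 °C for total Akt and pAkt Ser473, infrared secondary detection.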

[6] = molecular target: Phosphatidylinositol 4,5-bisphosphate 3-kinase catalytic subunit alpha isoform (Homo sapiens) (UniProt P42336); test: Inhibition of PI3Kalpha in human T47D cells assessed as inhibition of insulin-stimulated Akt phosphorylation at Ser473 residue at 3 uM preincubated for 2 hrs followed by incubation with insulin for 2 hrs by western blot analysis relative to control; format: cell-based; details: time 4.0 hrs; summary of the method: as §3
[7] = molecular target: Phosphatidylinositol 4,5-bisphosphate 3-kinase catalytic subunit alpha isoform (Homo sapiens) (UniProt P42336); test: Inhibition of PI3Kalpha in human T47D cells assessed as inhibition of insulin-stimulated Akt phosphorylation at Ser473 residue at 0.1 uM preincubated for 2 hrs followed by incubation with insulin for 2 hrs by western blot analysis relative to control; format: cell-based; details: time 4.0 hrs; summary of the method: as §3
[8] = molecular target: Phosphatidylinositol 4,5-bisphosphate 3-kinase catalytic subunit alpha isoform (Homo sapiens) (UniProt P42336); test: Inhibition of PI3Kalpha in human T47D cells assessed as inhibition of insulin-stimulated Akt phosphorylation at Ser473 residue at 1 uM preincubated for 2 hrs followed by incubation with insulin for 2 hrs by western blot analysis relative to control; format: cell-based; details: time 4.0 hrs; summary of the method: as §3

Cc1cc(/C=N/NC(=O)Nc2ccc(-c3c(-c4nc[nH]n4)sc(N4CCOCC4)c3C#N)cc2)cc(C)c1O
IC50 [1]: 20.3 nM

N#Cc1c(N2CCOCC2)sc(-c2nc[nH]n2)c1-c1ccc(NC(=O)Nc2ccc(F)cc2)cc1
IC50 (U-87 MG): 3350 nM | IC50 [2]: 289 nM | IC50 (T47D): 520 nM | IC50 (PI3K p110 beta/p85 alpha): 95 nM | IC50 (NCI-H1975): 2040 nM | IC50 (NCI-H460): 590 nM | IC50 [3]: 238 nM | IC50 [1]: 35.3 nM | IC50 [4]: 1660 nM | IC50 (A549): 5520 nM

N#Cc1c(N2CCOCC2)sc(-c2nc[nH]n2)c1-c1ccc(NC(=O)N/N=C/c2ccc(O)c(O)c2)cc1
IC50 [1]: 21.9 nM

N#Cc1ccc(-c2c(-c3ncn[nH]3)sc(N3CCOCC3)c2C#N)c(F)c1
IC50 (U-87 MG): 2310 nM | IC50 (T47D): 340 nM | IC50 (NCI-H1975): 940 nM | inhibition [5]: 73% | IC50 (NCI-H460): 120 nM | inhibition [6]: 86% | inhibition [7]: 65% | inhibition [8]: 83% | IC50 (A549): 3580 nM

N#Cc1c(N2CCOCC2)sc(-c2nc[nH]n2)c1-c1ccc(NC(=O)Nc2cccc(Br)c2)cc1
IC50 [1]: 239 nM

Cc1nc(NC(=O)N2CCC[C@H]2C(N)=O)sc1-c1ccnc(C(C)(C)C(F)(F)F)c1 [ALPELISIB]
IC50 [4]: 1460 nM

COc1cc(/C=N/NC(=O)Nc2ccc(-c3c(-c4nc[nH]n4)sc(N4CCOCC4)c3C#N)cc2)cc(OC)c1OC
IC50 [1]: 110 nM

N#Cc1c(N2CCOCC2)sc(-c2nc[nH]n2)c1-c1ccc(NC(=O)Nc2ccc(F)c(Cl)c2)cc1
IC50 [1]: 407 nM

N#Cc1c(N2CCOCC2)sc(-c2nc[nH]n2)c1-c1ccc(NC(=O)Nc2ccc(OC(F)(F)F)cc2)cc1
IC50 [1]: 835 nM

Cc1ccc(NC(=O)Nc2ccc(-c3c(-c4nc[nH]n4)sc(N4CCOCC4)c3C#N)cc2)cc1
IC50 [1]: 95.8 nM

N#Cc1c(N2CCOCC2)sc(-c2nc[nH]n2)c1-c1ccc(NC(=O)Nc2ccc(C(F)(F)F)cc2)cc1
IC50 [1]: 403 nM

Cc1cccc(C)c1NC(=O)Nc1ccc(-c2c(-c3nc[nH]n3)sc(N3CCOCC3)c2C#N)cc1
IC50 [1]: 344 nM

N#Cc1c(N2CCOCC2)sc(-c2nc[nH]n2)c1-c1ccc(NC(=O)N/N=C/c2ccccc2)cc1
IC50 [1]: 76.6 nM

N#Cc1c(N2CCOCC2)sc(-c2nc[nH]n2)c1-c1ccc(NC(=O)N/N=C/c2ccco2)cc1
IC50 (U-87 MG): 12300 nM | IC50 [2]: 204 nM | IC50 (T47D): 2680 nM | IC50 (PI3K p110 beta/p85 alpha): 74 nM | IC50 (NCI-H1975): 12900 nM | IC50 (NCI-H460): 1220 nM | IC50 [3]: 74 nM | IC50 [1]: 13.3 nM | IC50 [4]: 598 nM | IC50 (A549): 19400 nM

N#Cc1c(N2CCOCC2)sc(-c2nc[nH]n2)c1-c1ccc(NC(=O)Nc2ccccc2)cc1
IC50 [1]: 116 nM

N#Cc1c(N2CCOCC2)sc(-c2nc[nH]n2)c1-c1ccc(NC(=O)N/N=C/c2cccc(Br)c2)cc1
IC50 [1]: 89.8 nM

COc1ccc(/C=N/NC(=O)Nc2ccc(-c3c(-c4nc[nH]n4)sc(N4CCOCC4)c3C#N)cc2)cc1
IC50 [1]: 72 nM

N#Cc1c(N2CCOCC2)sc(-c2nc[nH]n2)c1-c1ccc(NC(=O)N/N=C/c2ccccn2)cc1
IC50 (U-87 MG): 22100 nM | IC50 [2]: 274 nM | IC50 (T47D): 2130 nM | IC50 (PI3K p110 beta/p85 alpha): 53 nM | IC50 (NCI-H1975): 11200 nM | IC50 (NCI-H460): 2690 nM | IC50 [3]: 49 nM | IC50 [1]: 6.5 nM | IC50 [4]: 416 nM | IC50 (A549): 18500 nM

N#Cc1c(N2CCOCC2)sc(-c2nc[nH]n2)c1-c1ccc(NC(=O)N/N=C/c2ccc(F)cc2)cc1
IC50 [1]: 75.5 nM

N#Cc1c(N2CCOCC2)sc(-c2nc[nH]n2)c1-c1ccc(NC(=O)Nc2ccccc2F)cc1
IC50 (U-87 MG): 3980 nM | IC50 [2]: 302 nM | IC50 (T47D): 410 nM | IC50 (PI3K p110 beta/p85 alpha): 89 nM | IC50 (NCI-H1975): 1520 nM | IC50 (NCI-H460): 400 nM | IC50 [3]: 334 nM | IC50 [1]: 22.3 nM | IC50 [4]: 1590 nM | IC50 (A549): 4190 nM

N#Cc1c(N2CCOCC2)sc(-c2nc[nH]n2)c1-c1ccc(NC(=O)N/N=C/c2ccc[nH]2)cc1
IC50 [1]: 9.4 nM

N#Cc1c(N2CCOCC2)sc(-c2nc[nH]n2)c1-c1ccc(NC(=O)N/N=C/c2ccc(OC(F)(F)F)cc2)cc1
IC50 [1]: 631 nM

N#Cc1ccc(-c2c(-c3nnc[nH]3)sc(N3CCOCC3)c2C#N)c(F)c1
IC50 [2]: 60 nM | IC50 (PI3K p110 beta/p85 alpha): 124 nM | IC50 [3]: 15 nM | IC50 [1]: 5.4 nM | IC50 [4]: 4060 nM

N#Cc1ccc(NC(=O)Nc2ccc(-c3c(-c4nc[nH]n4)sc(N4CCOCC4)c3C#N)cc2)cc1
IC50 [1]: 290 nM

N#Cc1c(N2CCOCC2)sc(-c2nc[nH]n2)c1-c1ccc(NC(=O)Nc2cccc(F)c2)cc1
IC50 [1]: 151 nM

COc1ccccc1NC(=O)Nc1ccc(-c2c(-c3nc[nH]n3)sc(N3CCOCC3)c2C#N)cc1
IC50 [1]: 105 nM

N#Cc1c(N2CCOCC2)sc(-c2nc[nH]n2)c1-c1ccc(NC(=O)N/N=C/c2c(Cl)cccc2Cl)cc1
IC50 [1]: 323 nM

N#Cc1c(N2CCOCC2)sc(-c2nc[nH]n2)c1-c1ccc(NC(=O)N/N=C/c2cccc(O)c2)cc1
IC50 (U-87 MG): 13000 nM | IC50 [2]: 440 nM | IC50 (T47D): 2220 nM | IC50 (PI3K p110 beta/p85 alpha): 43 nM | IC50 (NCI-H1975): 9760 nM | IC50 (NCI-H460): 1390 nM | IC50 [3]: 72 nM | IC50 [1]: 17.7 nM | IC50 [4]: 489 nM | IC50 (A549): 12700 nM
